Consider 13 compounds from PubChem BioAssay AID493196 (Broad Institute, 2011).

As a reminder, the AC50 is the concentration giving half of the maximal activity seen.

The structures appear in SMILES notation. Records with an inconclusive call do not appear. Activity calls are given as the source filed them.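 The calls were made as follows: active = every repeat test active, with falling signal and half-maximal dose at most ten times the top dose; inconclusive = repeat tests disagree, or a weak flat or poor fit; inactive = all tests inactive, including signal shifting the wrong way.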

The nature of assay [1]: HMLE_sh_eGFP viability loss – cell-based, luminescence, dry powder, set 3, counter-screen for breast cancer stem cell project, dose response (AID 493196). The settings on record: HMLE_sh_eGFP viability, CellTiter-Glo luminescence, 72 h; at 19.5 µM (top of the series). In outline:
(§1)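 Assay system – HMLE_sh_eGFP counterscreen cell line · Quantity – 2000 cells per well · Buffer or medium – serum-free CSC screening medium · Schedule – ≥4 h attachment, ~70–74 h exposure, 37 °C, 5% CO2 · Detection – CellTiter-Glo luminescence · Control set – DMSO neutral control, 160 µM puromycin positive control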
On the technique in general: A counterscreen serves to expose hits that act by an unwanted route or on another target.

The subject of assay [2] is HMLE_sh_eGFP viability, CellTiter-Glo luminescence, 72 h. Described as above. The procedure, abridged: as §1

As to `O=C(c1ccccc1)c1coc2ccc(O)c(Br)c12`, the activity change, negative = cytotoxic in assay [1] is 1.2% (inactive).
For `CC(C)(C)c1ccc2c(c1)OC(C(=O)NN=Cc1ccc[nH]1)CO2` (mixture of isomers), the AC50 in assay [2] is 19.6 µM.
For the compound `O=C1NC(=Nc2ccc(Cl)cc2)SC1Cc1cccc(Cl)c1Cl` (stereo not drawn), in assay [2], the AC50 was 14.5 µM.
Regarding `CN(c1ccccc1)S(=O)(=O)c1ccc(-c2ccccc2)cc1`, in assay [2], the concentration at half-maximal activity (AC50) was 14.4 µM.
Turning to `CCCCCCc1cc2cc(S(=O)(=O)c3ccc(Cl)cc3)c(=O)oc2cc1O`, the half-maximal activity concentration (AC50) in assay [2] was 0.965 µM.
For `CC(=O)c1cccc(NS(=O)(=O)c2cc(-c3cnc(C4CC4)o3)ccc2C)c1`, in assay [2], the AC50 is 2.67 µM.
The same measure, in the same setting: the result for `Cc1onc(-c2ccccc2)c1C(=O)Nc1sc2c(c1C#N)CCC(C)C2` (stereo not drawn) reads 6.9 µM.
The same measure, in the same setting: for `C/C(=N\NC(=O)c1cc(-c2cccc([N+](=O)[O-])c2)n[nH]1)c1ccccc1O` the value was 3.52 µM; for `O=C(Nc1ccccc1N1CCCC1)c1cccc(-c2cc3ccccc3oc2=O)c1`, 7.97 µM.
The same measure, in the same setting: the result for `Nc1cc(Cl)ccc1Oc1ccc2ccccc2c1` reads 9.73 µM.
For `COC(=O)c1c(NC(=O)c2ccccc2)sc2c1CC(C)(C)OC2`, the AC50 in assay [2] is 13.4 µM.
Still for that read-out and setting: for `CCN1C(=O)/C(=C\N2CCN(c3cccc(Cl)c3)CC2)SC1=S` the value was 11.8 µM.
For the compound `Cc1ccc2nc(NC(=O)c3cccc(-c4cc5ccccc5oc4=O)c3)sc2c1`, in assay [2], the AC50 was 1.85 µM.
